Shown are actives, neighbours in structure and some others; about 2.5% of the full set was active somewhere.
PG9 Ab binder – binders of HIV-1 gp120 antibody PG9, primary screen, biochemical, TR-FRET; HIV-1 gp120 / PG9 antibody interaction; TR-FRET gp120-PG9 antibody binding; inhibition, % at 6.7 µM; 360,000 tested, 0.43% active; in the data active = inhibition above about 8.5%
MC4R antagonist – MC4R antagonists of cAMP signaling, primary screen, cell-based, TR-FRET, antagonist arm of biased-ligand search | MC4R-expressing cells, MTII-stimulated cAMP, LANCE TR-FRET | inhibition, % at 6.5 µM | 360,000 tested, 0.48% active;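 active = inhibition above its plate's cutoff, the mean of tested wells on that plate plus 3 SD, cut at about 29% in these data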;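 note: 0% = Melanotan II alone and 100% = Melanotan II plus saturating MCL0020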
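Material – human MC4R-expressing U2OS cells · Repeats – no replicates · Detection – TR-FRET with Eu-cAMP and labeled anti-cAMP, 671 nm · Times – compound 30 min, challenge 1 h, detection 1 h · Compound – single nominal compound dose of 6.5 µM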
MC4R barr agon – MC4R agonists recruiting beta-arrestin, primary screen, cell-based, luminescence, agonist arm of biased-ligand search; 360,000 tested, 0.98% active; activation, % at 8.9 µM; Melanocortin receptor 4 (Homo sapiens), P32245; U2OS MC4R beta-arrestin complementation; percent of melanotan II response, DMSO zero; AID 540308, 2011;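 active = activation above a per-plate cutoff, the mean activation of sample wells on that plate plus 3 SD, cut at about 8% in these data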
NTR1 ag – agonists of human NTR1, primary screen, imaging, U2OS cells, beta-arrestin-GFP, high content; activation, % at 20 µM; NTR1-U2OS beta-arrestin-GFP spot imaging, agonist mode; 330,000 tested, 0.17% active; AID 493036, 2011; Neurotensin receptor type 1 (Homo sapiens), P30989;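 active = activation at or above 40% of the spot to cytoplasm intensity ratio, with at least 20 cells analyzed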;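 note: 0% = DMSO without peptide and 100% = 100 nM NTR1 peptide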
NR1D1 modulator – modulators of Rev-erb alpha DNA binding, primary screen, biochemical, FITC-DNA, fluorescence polarization, uHTS. activity, % at 10 µM. AID 1259318, 2017. Nuclear receptor subfamily 1 group D member 1 (Homo sapiens), P20393. 370,000 tested, 0.79% active. Rev-erbα–FITC-DNA binding, 90 min;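 active = activity above about 14%, limit read from the data; passing the limit was not always enough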;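 note: 0% = DMSO wells with 35 nM protein and 100% = DMSO wells with 750 nM protein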
Target sequence (P20393 whole entry, looked up): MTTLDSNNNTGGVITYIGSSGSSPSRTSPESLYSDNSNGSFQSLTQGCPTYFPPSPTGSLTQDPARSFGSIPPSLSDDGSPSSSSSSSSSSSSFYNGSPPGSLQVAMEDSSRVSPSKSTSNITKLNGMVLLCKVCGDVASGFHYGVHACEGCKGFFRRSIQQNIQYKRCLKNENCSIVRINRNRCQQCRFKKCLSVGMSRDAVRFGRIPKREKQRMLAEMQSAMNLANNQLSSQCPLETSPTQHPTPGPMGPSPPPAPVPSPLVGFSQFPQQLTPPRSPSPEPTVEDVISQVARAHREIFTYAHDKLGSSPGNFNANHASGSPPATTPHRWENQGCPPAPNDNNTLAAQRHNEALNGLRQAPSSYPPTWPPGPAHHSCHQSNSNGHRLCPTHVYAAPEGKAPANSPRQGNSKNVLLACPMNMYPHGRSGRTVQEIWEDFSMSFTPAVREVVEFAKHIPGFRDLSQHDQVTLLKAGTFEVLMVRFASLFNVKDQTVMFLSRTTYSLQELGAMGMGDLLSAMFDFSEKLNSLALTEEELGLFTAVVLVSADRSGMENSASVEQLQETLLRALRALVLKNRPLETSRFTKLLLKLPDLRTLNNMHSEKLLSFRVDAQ
The depositor's hits bear a star; . = no result shown.

SMILES	PG9 Ab binder	MC4R antagonist	MC4R barr agon	NTR1 ag	NR1D1 modulator
COc1ccc(C(=O)NC(=S)Nc2ccc([N+](=O)[O-])cc2C)cc1OC	0	-1	8.9*	6	1
CCCCC1=CC2=C(c3ccco3)C(=O)C(C)(OC(=O)c3ccc(OC)cc3)C(=O)C2=CN1c1ccc(OC)cc1 (stereo unspecified)	11*	16	-1	2	5
CCn1c(=S)sc2c(=O)n(CC(=O)Nc3ccc(Cl)cc3)c(C)nc21	-1	25	8.6*	10	5
Cc1ccccc1NC(=O)C1C2/C=C\CCCCC21 (stereo unspecified)	-1	7	8.8*	0	4
COc1ccc(C(=O)CNc2ccccc2C#N)cc1	0	12	8.3*	1	-7
O=C(OCc1cn(Cc2ccc(Cl)cc2)nn1)N1CCOCC1	.	.	.	.	6
O=C(CN(c1ccc(Cl)cc1)S(=O)(=O)c1ccccc1)N1CCN(c2ccccc2)CC1	0	12	9.1*	10	-1
O=C(N[C@H](C(=O)N1CCC[C@H]1C(=O)NC1CCCC1)C1CCCCC1)c1ccc(Cl)c(Cl)c1	4	.	.	.	1
COc1cc2c(cc1NC(=O)CSc1nnc(-c3ccccc3C)n1Cc1ccco1)oc1ccccc12	.	.	.	.	-12
COC(=O)C1=C(C)N(Cc2ccccc2)C(=NCc2cccc(C(F)(F)F)c2)N[C@H]1c1cccc(F)c1	-1	9	13*	35	2
CC1CCN(Cc2c(C(=O)N/N=C/c3cccc(C(F)(F)F)c3)nnn2-c2nonc2N)CC1	0	12	5	9	1
C=C(C)COc1ccc(-c2[nH]ncc2-c2ccccc2)c(O)c1	2	2	4	12	-1
CCOc1ccc(CCNC(=O)c2cc(-c3ccccc3)c(N3CCOCC3)s2)cc1OCC	-2	.	.	7	2
CCOC(=O)[C@]12CCCC3=C1N(CCC3)C(=O)[C@@H](CC(=O)NCc1ccc(C)o1)C2	.	.	.	.	3
C=CCn1c(SCC(=O)Nc2nnc(CC)s2)nnc1-c1ccncc1	0	25	-3	0	3
Cc1nc2ccc(S(=O)(=O)NCC(=O)NCc3cccs3)cc2s1	.	.	.	.	0
CN(CC(=O)NCc1ccc(F)cc1)CC(=O)Nc1ccc(Cl)c(C(F)(F)F)c1	0	9	9.0*	3	4
O=C(Nc1ccc(C(F)(F)F)cc1)OC1CCC12CCC(c1ccccc1)CC2 (stereo unspecified)	.	.	.	.	-1
CC(C)CC1NC(=O)c2ccccc2-n2c1nc1ccc(Cl)cc1c2=O (stereo unspecified)	-2	.	.	-2	9
Cc1ccc(OCC(=O)NC(=S)Nc2ccccn2)c(Br)c1	3	-9	8.6*	1	-4
Cc1cc(=O)oc2cc(OCCCC[n+]3ccccc3)ccc12	0	-2	-2	0	5
Cc1cccc(-n2c(SCN3C(=O)c4ccccc4C3=O)nc3ccccc3c2=O)c1	-1	.	.	.	17
COc1ccc(-c2ccccc2C2Cc3nnccc3CN2)cc1 (stereo unspecified)	0	.	.	.	-1
Cc1cc(C)cc(NC(=O)c2cccc(NC(=O)c3ccco3)c2)c1	1	14	1	0	5
O=C(COc1ccc(/C=N/NC(=O)c2cc3ccccc3o2)cc1Cl)Nc1ccccc1	.	1	20*	7	.
SMILES	PG9 Ab binder	MC4R antagonist	MC4R barr agon	NTR1 ag	NR1D1 modulator
C=CCN1C(=O)c2n[nH]c(COC)c2C1c1ccc(F)cc1 (stereo unspecified)	0	.	.	.	-3
CCCCc1nnc(NC(=O)c2oc3ccccc3c2C)s1	1	-1	9.1*	4	-4
Cc1[nH]nc2c1C(c1ccc(Br)cc1)N(Cc1ccccc1)C2=O (stereo unspecified)	-3	.	.	.	-8
N/C(Cc1ccc(Cl)cc1)=N\OC(=O)c1ccc2ccccc2c1	0	23	9.2*	6	2
CCOc1ccc(/C=C/C(=O)Nc2ccc(N3CCOCC3)cc2)cc1	-1	8	8.9*	1	-1
O=C(Nc1cc(Cl)cc(Cl)c1)c1ccc(Cn2c(=O)[nH]c3ccsc3c2=O)cc1	.	7	20*	16	.
CC(C)(C)c1ccc(C(=O)Nc2nnc(Cc3c[nH]c4ccccc34)s2)cc1	-4	9	8.3*	36	5
O=C(c1ccccc1)c1cc(Cl)ccc1N1C(=O)C=CC1=O	-1	58*	-1	.	2
CCCN1C(=O)/C(=C\C=C2/Sc3ccccc3N2CCO)SC1=S	0	3	-3	-1	9
CC(C)(C)c1ccc(-c2nnc(SCC(=O)Nc3ccc(S(=O)(=O)Nc4nccs4)cc3)n2-c2ccc(Cl)cc2)cc1	.	.	.	.	0
O=C(COc1ccccc1Br)Nc1ccccc1C(F)(F)F	-2	-2	9.4*	3	4
Cc1cc(C)c2oc(C(=O)Nc3ccc(S(=O)(=O)Nc4nccs4)cc3)cc(=O)c2c1	0	20	-2	0	-6
COc1ccc(CCNC(=O)CSc2nnc(-c3ccc(F)cc3)c3ccccc23)cc1OC	-2	-1	0	1	-7
CCCC/C=C1/[C@@H](CC)N(Cc2ccc(OC)cc2OC)C2=N[C@@H](c3ccccc3)CC(=O)N21	.	.	.	.	0
Cc1ccc(-n2ncc(Br)c(Br)c2=O)cc1	.	45*	1	.	.
CN(C)CCCNc1cc(C(C)(C)C)nc2c(-c3ccc(Cl)cc3)cnn12	-1	0	8.3*	-2	-1
O=c1[nH]c(/C=C/c2ccccc2[N+](=O)[O-])nc2ccccc12	-2	-3	8.8*	0	-29
CC(C)[C@H](NC(=O)c1c(F)cccc1F)C(=O)Nc1cccc(Br)c1	-1	-1	8.6*	-1	2
COC(=O)c1cc2c(c3c4ccccc4n(S(=O)(=O)c4ccc(OC)cc4)c13)C(=O)N(Cc1ccco1)C2	0	.	.	.	-2
CCNC(=O)Nc1ccc2c(c1)C(=O)N(C)[C@H]1CC[C@@H](CC(=O)NCCN3CCCC3)O[C@@H]1CO2	.	.	.	.	-2
O=C(CSc1nnc(-c2cccnc2)n1Cc1ccco1)Nc1ccc(Cl)c(Cl)c1	.	.	.	.	-5
C=CCNc1nc(Cl)nc(Nc2cc(Cl)ccc2OC)n1	0	22	8.8*	8	11
c1ccc(-c2nn3c(-c4ccccc4)nnc3s2)cc1	6	1	0	0	15
Cn1cc(-c2ccc(C(=O)Nc3cccc(Oc4ccccc4)c3)c3occc23)cn1	-1	7	9.2*	.	8
